ChEMBL document CHEMBL1157729, “Structure-activity relationship and mechanism of action studies of manzamine analogues for the control of neuroinflammation and cerebral infections” (J Med Chem, 2010)
In brackets after ≈: the same amount, converted by molar mass. Activity calls are given as the source filed them. The calls are words filed in the database; no cut-off is given here.

Tests used:
[1] = test system: Mycobacterium tuberculosis; experiment: Antimycobacterial activity against Mycobacterium tuberculosis H37Rv; assay type: functional, organism-based
[2] = (§1) Antineuroinflammatory activity in LPS-stimulated rat neonatal microglia assessed as inhibition of PMA-induced TXB2 production preincubated 15 mins prior to PMA challenge measured after 70 mins; assay type: functional, cell-based
[3] = (§2) Antineuroinflammatory activity in LPS-stimulated rat neonatal microglia assessed as inhibition of PMA-induced superoxide anion production preincubated 15 mins prior to PMA challenge measured after 70 mins; assay type: functional, cell-based
[4] = test system: Mycobacterium intracellulare; experiment: Antimycobacterial activity against Mycobacterium intracellular ATCC 23068; assay type: functional, organism-based
In short: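 Modified Franzblau method; samples serially diluted in 20% DMSO/saline, tested in duplicate; inoculum set by OD630; fluorescence read at 544ex/590em before and after incubation; ciprofloxacin drug control.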

[5] = Antineuroinflammatory activity in LPS-stimulated rat neonatal microglia assessed as drug level causing 50% PMA-induced LDH release preincubated 15 mins prior to PMA challenge measured after 70 mins; assay type: functional
In short: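 Neonatal rat microglia (2 × 10^5/well) primed with E. coli LPS 0.3 ng/mL for 17 h at 35.9 °C, washed with HBSS, given compound (0.01–10 μM) or DMSO 15 min, then PMA 1 μM; LDH read spectrophotometrically after 70 min; LDH50 relative to Triton X-100 (0.1%) release; duplicates.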

[6] = test system: Cryptococcus neoformans; experiment: Antifungal activity against Cryptococcus neoformans ATCC 90113; assay type: functional, organism-based
In short: (§3)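 Broth microdilution per modified CLSI method; samples serially diluted in 20% DMSO/saline, tested in duplicate; inocula set by OD630 of suspensions in incubation broth; growth read at 630 nm before and after incubation; amphotericin B drug control.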

[7] = test system: Plasmodium falciparum; experiment: Antiplasmodial activity against chloroquine-resistant Plasmodium falciparum W2 after 72 hrs by LDH assay; assay type: functional, organism-based; details: Plasmodium falciparum, W2, 72 h; read-out: IC50
[8] = test system: Candida albicans; experiment: Antifungal activity against Candida albicans ATCC 90028; assay type: functional, organism-based; in short: as §3
[9] = test system: Mycobacterium intracellulare; experiment: Ratio of IC50 for drug to ciprofloxacin against Mycobacterium intracellular ATCC 23068; assay type: functional
[10] = test system: Plasmodium falciparum; experiment: Antiplasmodial activity against chloroquine-sensitive Plasmodium falciparum D6 after 72 hrs by LDH assay; assay type: functional, organism-based; details: Plasmodium falciparum, D6, 72 h; read-out: IC50
[11] = test system: Vero; experiment: Cytotoxicity against african green monkey Vero cells after 48 hrs by neutral red assay; assay type: cell-based; details: chlorocebus sabaeus
In short: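 Vero cells seeded at 25,000/well and grown 24 h, then exposed to serially diluted samples for 48 h. Viable cells measured by neutral red assay, with doxorubicin as positive control. IC50 taken from dose-response curves.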

[12] = test system: Microglia; experiment: as §1; assay type: functional, cell-based
[13] = test system: Microglia; experiment: as §2; assay type: functional, cell-based
[14] = test system: Plasmodium berghei; experiment: Antiplasmodial activity against Plasmodium berghei NK65 infected in Swiss Webster mice (Mus musculus) assessed as parasitaemia cure at 200 mg/kg, perorally administered 1 day after infection measured after 28 days post infection; assay type: functional; details: route oral
In short: (§4)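 Male Swiss Webster mice (18-20 g), at least 5 per group, were inoculated ip with 2×10^7 P. berghei NK-65-parasitized red cells from a donor mouse and given a single oral dose (100 μl). Stock was made in SSV or 0.1 M HCl and diluted in SSV or 0.01 M HCl. Parasitemia was read from Giemsa-stained tail blood smears from day 5 to day 28. Cure meant no parasitemia through day 28.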

[15] = test system: Plasmodium berghei; experiment: Antiplasmodial activity against Plasmodium berghei NK65 infected in Swiss Webster mice (Mus musculus) assessed as average parasitaemia at 200 mg/kg, perorally administered 1 day after infection measured after 28 days post infection; assay type: functional; details: route oral
In short: (§5)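 Male Swiss Webster mice (18-20 g, ≥5/group) inoculated i.p. with 2×10^7 P. berghei NK-65 parasitized RBC, given a single oral dose (100 μl, SSV or dilute HCl vehicle); parasitemia by Giemsa-stained tail blood smears days 5–28; activity as % decrease versus untreated controls on day 5.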

[16] = test system: Plasmodium berghei; experiment: Antiplasmodial activity against Plasmodium berghei NK65 infected in Swiss Webster mice (Mus musculus) assessed as inhibition of parasitaemia at 200 mg/kg, perorally administered 1 day after infection measured after 5 days post infection; assay type: functional; design: Activity: scale not given: the % may be the effect or the level left; details: route oral; in short: as §5
[17] = test system: Plasmodium berghei; experiment: Antiplasmodial activity against Plasmodium berghei NK65 infected in Swiss Webster mice (Mus musculus) assessed as average parasitaemia at 200 mg/kg, perorally administered 1 day after infection measured after 21 days post infection; assay type: functional; details: route oral; in short: as §4
[18] = test system: Plasmodium berghei; experiment: Antiplasmodial activity against Plasmodium berghei NK65 infected in Swiss Webster mice (Mus musculus) assessed as average parasitaemia at 200 mg/kg, perorally administered 1 day after infection measured after 14 days post infection; assay type: functional; details: route oral; in short: as §4
[19] = test system: Plasmodium berghei; experiment: Antiplasmodial activity against Plasmodium berghei NK65 infected in Swiss Webster mice (Mus musculus) assessed as average parasitaemia at 200 mg/kg, perorally administered 1 day after infection measured after 5 days post infection; assay type: functional; details: route oral; in short: as §4
[20] = test system: MDCK; experiment: Apparent permeability across apical to basolateral side of MDCK cells expressing MDR; assay type: ADME, cell-based, Canis lupus familiaris; details: dog
In short: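 MDR-MDCK cells (passage 12-40) seeded at 75,000 cells/cm2 and grown 8 days on Transwell inserts to a monolayer. Bidirectional transport over 2 h in HBSS pH 7.4 with test substance at 50 μM and caffeine (5 μM) as standard. Donor and receiver samples quantified by LC-MS. Cumulative amount transported plotted against time to derive apparent permeability.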

[21] = test system: Plasmodium berghei; experiment: Antiplasmodial activity against Plasmodium berghei NK65 infected in Swiss Webster mice (Mus musculus) assessed as average parasitaemia at 200 mg/kg, perorally administered 1 day after infection measured after 10 days post infection; assay type: functional; details: route oral; in short: as §5
[22] = test system: Plasmodium yoelii; experiment: Antiplasmodial activity against Plasmodium yoelii infected in perorally dosed mice (Mus musculus); assay type: functional; details: po

For `COC(=O)c1cc2c([nH]c3ccccc32)c(C2=C[C@@]3(O)CC/C=C\CCCCN4CC[C@@H]2[C@]2(C[C@@H]5/C=C\CCCCN5[C@H]23)C4)n1`, the MIC [1] was greater than 64 µg/mL, the IC50 [2] was 0.11 µM and the IC50 [3] was 0.03 µM. For the same molecule, the IC50 [4] was less than 0.02 µg/mL, the Activity [5] was greater than 10 µM and the IC50 [6] was 2 µg/mL (≈ 3.3 µM). The IC50 [7] was 0.015 µg/mL (≈ 0.0247 µM), the IC50 [8] was 20 µg/mL (≈ 33 µM) and the “Ratio IC50” value [9] was 5. It also gave an IC50 [10] of 0.011 µg/mL (≈ 0.0181 µM) and an IC50 [11] of 0.2 µg/mL (≈ 0.33 µM).

Molecule `COC(=O)C1Cc2c([nH]c3ccccc23)C(C2=C[C@@]3(O)CC/C=C\CCCCN4CC[C@@H]2[C@]2(C[C@@H]5/C=C\CCCCN5[C@H]23)C4)N1` (stereo partly drawn) has an MIC [1] greater than 64 µg/mL, an IC50 [2] of 4.9 µM and an IC50 [3] of 8.6 µM. The IC50 [4] was 0.06 µg/mL (≈ 0.0982 µM), the Activity [5] was 5 µM and the IC50 [6] was 3.5 µg/mL (≈ 5.73 µM). The IC50 [7] was 0.17 µg/mL (≈ 0.278 µM), the IC50 [8] was greater than 20 µg/mL and the “Ratio IC50” value [9] was 5. It also gave an IC50 [10] of 0.1 µg/mL (≈ 0.164 µM) and an IC50 [11] of 1 µg/mL (≈ 1.64 µM).

Work on `CC(C)(C)Cn1c2ccccc2c2ccnc(C3=C[C@@]4(O)CC/C=C\CCCCN5CC[C@@H]3[C@]3(C[C@@H]6/C=C\CCCCN6[C@H]34)C5)c21` [9-N-NEOPENTYLMANZAMINE A] yielded an MIC [1] of 4 µg/mL (≈ 6.46 µM), an IC50 [2] of 0.07 µM and an IC50 [3] of 0.07 µM. It also gave an IC50 [4] of 0.5 µg/mL (≈ 0.808 µM), an Activity [5] greater than 10 µM and an IC50 [6] of 4 µg/mL (≈ 6.46 µM). It also gave an IC50 [7] of 2.8 µg/mL (≈ 4.52 µM), an IC50 [8] of 7 µg/mL (≈ 11.3 µM) and an IC50 [10] of 2.4 µg/mL (≈ 3.88 µM). For the same molecule, the IC50 [11] was 0.7 µg/mL (≈ 1.13 µM).

`CCCn1c2ccccc2c2ccnc(C3=C[C@@]4(O)CC/C=C\CCCCN5CC[C@@H]3[C@]3(C[C@@H]6/C=C\CCCCN6[C@H]34)C5)c21` [9-N-PROPYLMANZAMINE A] showed an MIC [1] of 37 µg/mL (≈ 62.6 µM), an IC50 [2] greater than 10 µM and an IC50 [3] of 3 µM. The IC50 [4] was 2 µg/mL (≈ 3.38 µM), the Activity [5] was greater than 10 µM and the IC50 [6] was greater than 20 µg/mL. For the same molecule, the IC50 [7] was 0.74 µg/mL (≈ 1.25 µM), the IC50 [8] was greater than 20 µg/mL and the IC50 [10] was 0.69 µg/mL (≈ 1.17 µM). The IC50 [11] was 3.7 µg/mL (≈ 6.26 µM).

In the case of `Oc1cccc2c1[nH]c1c(C3=C[C@@]4(O)CCCCCCCCN5CC[C@@H]3[C@]3(C[C@@H]6CCCCCCN6[C@H]34)C5)nccc12` [15,16,32,33-TETRAHYDRO-8-HYDROXYMANZAMINE A], the MIC [1] is reported as 24 µg/mL (≈ 42.2 µM), the IC50 [2] is reported as 1.97 µM and the Activity [12] is reported as “inactive”. The IC50 [3] was greater than 10 µM, the Activity [13] was “inactive” and the IC50 [4] was 0.1 µg/mL (≈ 0.176 µM). It also gave an Activity [5] greater than 10 µM, an IC50 [6] of 1.5 µg/mL (≈ 2.64 µM) and an IC50 [7] of 0.62 µg/mL (≈ 1.09 µM). The IC50 [8] was 6 µg/mL (≈ 10.5 µM) and the IC50 [10] was 0.09 µg/mL (≈ 0.158 µM).

Work on `CCN(CC)CCCC(C)Nc1ccnc2cc(Cl)ccc12` (stereo not drawn) [CHLOROQUINE] yielded an Activity [14] of 80%, an Activity [15] of 8% and an Activity [16] of 100%. The Activity [17] was 4%, the Activity [18] was 0.2% and the Activity [19] was 0%.

Molecule `Cl.O[C@]12C=C(c3nccc4c3[nH]c3ccccc34)[C@@H]3CCN(CCCC/C=C\CC1)C[C@@]31C[C@@H]3/C=C\CCCCN3[C@H]12` [MANZAMINE A HCL] has a Papp [20] of 1.9 ×10⁻⁶ cm/s.

With `C=C[C@H]1CN2CC[C@H]1C[C@H]2[C@H](O)c1ccnc2ccc(OC)cc12` [QUININE] the Activity [14] was 0%, the Activity [21] was 14% and the Activity [16] was 26%. It also gave an Activity [17] of 45%, an Activity [18] of 32% and an Activity [19] of 7.3%.

In the case of `C[C@H]1[C@H](OC(=O)CCC(=O)[O-])O[C@@H]2O[C@@]3(C)CC[C@H]4[C@H](C)CC[C@@H]1[C@@]24OO3.[Na+]` [SODIUM ARESUNATE], the ED50 [22] is reported as 4.1 mg/kg and the ED90 [22] is reported as 17 mg/kg.

For `O[C@]12C=C(c3nccc4c3[nH]c3ccccc34)[C@@H]3CCN(CCCCCCCC1)C[C@@]31C[C@@H]3CCCCCCN3[C@H]12` [TETRAHYDROMANZAMINE A], the MIC [1] was 50 µg/mL (≈ 90.4 µM), the IC50 [2] was greater than 10 µM and the Activity [12] was “inactive”. The IC50 [3] was greater than 10 µM, the Activity [13] was “inactive” and the IC50 [4] was 0.45 µg/mL (≈ 0.814 µM). For the same molecule, the Activity [5] was greater than 10 µM, the IC50 [6] was 0.9 µg/mL (≈ 1.63 µM) and the IC50 [7] was 1.5 µg/mL (≈ 2.71 µM). For the same molecule, the IC50 [8] was 7.5 µg/mL (≈ 13.6 µM).
